The structures appear in SMILES notation. The source made the active and inactive calls. The rule behind the calls is not given here.

Series [1] concerns the target T1, C5a anaphylatoxin chemotactic receptor 1 (Homo sapiens, UniProt P21730).
T1 sequence (P21730 whole entry): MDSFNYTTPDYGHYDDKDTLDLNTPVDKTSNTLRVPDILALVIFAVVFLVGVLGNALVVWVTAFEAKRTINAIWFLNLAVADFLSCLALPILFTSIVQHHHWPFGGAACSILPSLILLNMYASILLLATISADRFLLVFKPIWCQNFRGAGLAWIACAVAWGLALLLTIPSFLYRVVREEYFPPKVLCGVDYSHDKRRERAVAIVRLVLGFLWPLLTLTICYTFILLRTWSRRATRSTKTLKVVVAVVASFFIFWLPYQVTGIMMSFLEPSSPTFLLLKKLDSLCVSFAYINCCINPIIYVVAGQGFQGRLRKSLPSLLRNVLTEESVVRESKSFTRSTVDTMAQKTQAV
As to the kind of experiment: Antagonist activity at human recombinant C5a receptor in HEK cells assessed as inhibition of C5a-induced calcium mobilization. The class given is functional, cell-based, HEK293.

The nature of series [2]: Metabolic stability in Sprague-Dawley rat hepatocytes assessed as intrinsic clearance measured per 10^6 cells.
The nature of series [3]: Metabolic stability in human liver microsomes assessed as intrinsic clearance.
Series [4] can be described thus: Lipophilicity, log D at pH 7.4. Particulars: buffer.
Series [5] addresses T2, C5a anaphylatoxin chemotactic receptor 1 (Mus musculus) (UniProt P30993).
T2 sequence (whole entry): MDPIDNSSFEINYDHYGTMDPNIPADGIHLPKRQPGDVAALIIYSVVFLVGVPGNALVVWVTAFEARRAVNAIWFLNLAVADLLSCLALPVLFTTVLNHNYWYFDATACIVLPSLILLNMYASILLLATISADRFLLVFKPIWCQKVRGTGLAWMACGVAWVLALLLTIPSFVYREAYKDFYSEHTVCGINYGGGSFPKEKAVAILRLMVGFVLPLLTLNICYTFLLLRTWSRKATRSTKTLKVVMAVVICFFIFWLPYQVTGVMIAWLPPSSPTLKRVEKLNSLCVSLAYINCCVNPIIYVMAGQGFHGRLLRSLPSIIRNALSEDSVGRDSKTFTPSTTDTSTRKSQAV
Kind of series: Antagonist activity at mouse recombinant C5a receptor expressed in HEK cells assessed as inhibition of C5a-induced calcium mobilization at 30 uM. The class given is functional, cell-based. The following applies: HEK293. In a few lines:
(§1)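 Non-human (dog, mouse or rat) recombinant C5aR cell lines tested for antagonism of C5a-stimulated intracellular calcium mobilization. Values are means of at least two experiments.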

Series [6] has as its target T3, C5a anaphylatoxin chemotactic receptor 1 (Canis lupus familiaris) (UniProt P30992).
T3 sequence (whole entry): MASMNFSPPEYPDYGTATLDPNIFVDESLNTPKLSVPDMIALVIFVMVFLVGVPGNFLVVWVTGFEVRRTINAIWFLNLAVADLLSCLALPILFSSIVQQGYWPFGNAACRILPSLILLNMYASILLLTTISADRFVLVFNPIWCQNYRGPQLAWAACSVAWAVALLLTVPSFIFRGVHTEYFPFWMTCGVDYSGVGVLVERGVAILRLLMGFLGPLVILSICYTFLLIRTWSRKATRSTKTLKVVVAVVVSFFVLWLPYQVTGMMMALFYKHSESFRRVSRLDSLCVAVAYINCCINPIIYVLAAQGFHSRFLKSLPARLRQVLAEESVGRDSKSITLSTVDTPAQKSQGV
Kind of series: Antagonist activity at dog recombinant C5a receptor expressed in HEK cells assessed as inhibition of C5a-induced calcium mobilization at 30 uM. Type of series: functional, cell-based. The following applies: HEK293. The procedure, abridged: as §1

The target in series [7] is T4, C5a anaphylatoxin chemotactic receptor 1 (Rattus norvegicus) (UniProt P97520).
T4 sequence (whole entry): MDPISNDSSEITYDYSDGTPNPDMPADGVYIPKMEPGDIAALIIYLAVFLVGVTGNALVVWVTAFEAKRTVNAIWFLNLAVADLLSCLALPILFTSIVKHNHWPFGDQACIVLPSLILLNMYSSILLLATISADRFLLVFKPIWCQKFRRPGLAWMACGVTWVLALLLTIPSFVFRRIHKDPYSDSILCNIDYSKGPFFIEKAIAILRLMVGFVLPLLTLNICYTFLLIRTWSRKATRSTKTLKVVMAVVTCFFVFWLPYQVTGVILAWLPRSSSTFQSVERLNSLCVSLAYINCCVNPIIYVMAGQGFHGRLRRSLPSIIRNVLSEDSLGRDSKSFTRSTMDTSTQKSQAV
As to the kind of experiment: Antagonist activity at rat recombinant C5a receptor expressed in HEK cells assessed as inhibition of C5a-induced calcium mobilization at 30 uM. Type of series: functional, cell-based. The following applies: HEK293. The procedure, abridged: as §1

The target of series [8] is T1, C5a anaphylatoxin chemotactic receptor 1. As to the kind of experiment: Displacement of [125I]C5a from human recombinant C5a receptor expressed in HEK cells by membrane binding assay. For orientation: Displacement assays read how much labelled ligand stays bound in the presence of the test substance.
Series [9] has the same target.
Series [10] has the same target. Kind of series: Displacement of [Alexa647]C5a from human recombinant C5a receptor expressed in HEK cells by whole cell binding assay. The class given is cell-based, HEK293. In a few lines:
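Whole-cell FMAT competition binding measured inhibition of Alexa-647-labeled C5a binding to HEK-293 cells co-expressing human recombinant C5aR and Gα16. pIC50 derived; values are means of at least two experiments.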

The target is the same in series [11]. As to the kind of experiment: Displacement of from human recombinant C5a receptor expressed in HEK cells by membrane binding assay in presence.

What is called IC50 is the midpoint of a concentration-inhibition curve. With `COc1ccc(N(C(=O)c2ccccc2)C(C(=O)O)c2ccccc2F)c(OC)c1` (centres undefined), the IC50 in series [1] was above 10000 nM.
Usually hepatocyte CLint stands for the rate of metabolic loss divided by the concentration. What is called microsomal CLint is a measure of how fast metabolising enzymes remove a compound, apart from limits set by blood flow. As to `COc1ccc(N(C(=O)c2ccoc2C)C(C(=O)NC[C@@H](C)O)c2ccccc2F)c(OC)c1` (some centres undefined), the hepatocyte CLint in [2] stood at 75 µL/min/1e6 cells. Further, the IC50 in series [1] was 39.8 nM. For the same molecule, in series [3] (liver microsomes), the microsomal CLint came out at 134 µL/min/mg.
Turning to `COc1ccc(N(C(=O)c2ccccc2)C(C)C(=O)NC2CCCC2)c(OC)c1` (centres undefined), the IC50 in series [1] was above 10000 nM.
`COc1ccc(N(C(=O)c2ccccc2)C(C(=O)NC[C@H](C)O)c2ccccc2F)c(OC)c1` (some centres undefined): in series [1], the IC50 is above 100 nM.
As to `COc1ccc(N(C(C)=O)C(C(=O)NC2CCCC2)c2ccccc2F)c(OC)c1` (centres undefined), in series [1], the IC50 was 794 nM.
Broadly, the logD is the decadic logarithm of the distribution of all forms, ionised or not, between an organic phase and buffer at a given pH. High values mean a more lipophilic compound, low ones a more hydrophilic compound. As for `COc1ccc(N(C(=O)c2ccoc2Cl)C(C(=O)NC[C@@H](C)O)c2ccccc2F)c(OC)c1` (some centres undefined), the hepatocyte CLint in [2] amounted to 33 µL/min/1e6 cells. In addition, in series [1], the IC50 was 316 nM. For the same molecule, the microsomal CLint in series [3] (liver microsomes) was 48 µL/min/mg. In [4], this molecule returned a logD of 2.4.
Regarding `COc1ccc(N(C(=O)c2ccccc2)C(C(=O)NC(C)CN(C)C)c2ccccc2F)c(OC)c1` (centres undefined), the hepatocyte CLint in [2] was 33 µL/min/1e6 cells. Besides, the IC50 in series [1] was 1000 nM. The microsomal CLint in series [3] (liver microsomes) came out at 135 µL/min/mg.
With `COc1ccc(N(C(=O)c2occc2Cl)C(C(=O)NC[C@@H](C)O)c2ccccc2F)c(OC)c1` (some centres undefined), the hepatocyte CLint in [2] came out at 59 µL/min/1e6 cells. In series [1], the IC50 is 200 nM. In [3] (liver microsomes), the intrinsic metabolic clearance (microsomal CLint) stood at 148 µL/min/mg. The molecule further returned a logD in series [4] of 2.2.
As to `COc1ccc(N(C(=O)c2occc2CO)C(C(=O)NC[C@@H](C)O)c2ccccc2F)c(OC)c1` (some centres undefined), the hepatocyte CLint in series [2] stood at 8 µL/min/1e6 cells. In series [3] (microsomes), the microsomal CLint is 12 µL/min/mg. This molecule also displayed a logD in series [4] of 1.4.
For the molecule `COc1ccc(N(C(=O)c2ccccc2)C(C(=O)NC[C@@H](C)O)c2ccccc2F)c(OC)c1` (some centres undefined), the hepatocyte CLint in series [2] is above 150 µL/min/1e6 cells. Also, the IC50 in series [1] is 63.1 nM. Further, the microsomal CLint in series [3] (liver microsomes) was found to be 104 µL/min/mg. For the same molecule, the logD in series [4] turned out to be 2.55.
With `CN(C(=O)c1ccccc1)C(C(=O)NC1CCCC1)c1ccccc1F` (centres undefined), the IC50 in series [1] was above 10000 nM.
Take `COc1ccc(N(C(=O)c2occc2CN(C)C)C(C(=O)NC[C@@H](C)O)c2ccccc2F)c(OC)c1` (some centres undefined): the intrinsic clearance (hepatocyte CLint) in series [2] was below 3 µL/min/1e6 cells. The IC50 in series [1] was 3160 nM. Besides, the microsomal CLint in [3] (liver microsomes) was determined as 12 µL/min/mg.
The matching figures for `COc1ccc(N(C(=O)c2occc2C)C(C(=O)NC[C@@H](C)O)c2ccccc2F)c(OC)c1` (some centres undefined): 87 µL/min/1e6 cells, 20 nM and 126 µL/min/mg.
With `COCc1ccoc1C(=O)N(c1ccc(OC)cc1OC)C(C(=O)NC[C@@H](C)O)c1ccccc1F` (some centres undefined), in [2], the hepatocyte CLint came out at 35 µL/min/1e6 cells. For the same molecule, the IC50 in [1] was 100 nM. In addition, in [3] (liver microsomes), the microsomal CLint came out at 76 µL/min/mg. Moreover, the logD in series [4] is 2.
What is called EC50 is the concentration that produces a half-maximal response. Read a low EC50 as a more potent agent. For `COc1ccc(N(C(=O)c2ccccc2)C(C(=O)NC2CCCC2)c2ccccc2F)c(OC)c1` (centres undefined), the result in series [5], in series [6] and in series [7] was inactive. Besides, the IC50 in [8] is 794 nM; in series [10], 39.8 nM; in series [11] it was 31.6 nM; in series [1] it was 25.1 nM. The molecule also had an EC50 in series [9] of 123 nM. This molecule returned a logD in series [4] of 3.9.
In the case of `COc1ccc(N(C(=O)c2ccco2)C(C(=O)NC2CCCC2)c2ccccc2F)c(OC)c1` (centres undefined), the result in series [5], in series [6] and in series [7] was inactive. Besides, the hepatocyte CLint in [2] is above 150 µL/min/1e6 cells. For the same molecule, the IC50 was 3160 nM in series [8], 79.4 nM in [10], 251 nM in series [11] and 126 nM in series [1]. In addition, the microsomal CLint in [3] (liver microsomes) was above 150 µL/min/mg.
